Experimental data published in ChEMBL document CHEMBL5712915, “The Role of the Histone Methyltransferase EZH2 in Liver Inflammation and Fibrosis in STAM NASH Mice” (Biology (Basel), 2020).
Activity calls are given as the source filed them. The rule behind the calls is not given here.

Key:
Mus musculus [1] = assay: Anti-NASH activity in streptozotocin induced C57BL/6 mouse STAM model administered at 10 mg/kg, po daily for 3 weeks by hematoxylin and eosin staining analysis; assay type: functional, organism-based
How it was run: (§1)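 Male C57BL/6 pups given streptozotocin (200 μg per mouse) at two days old, high-fat diet from four weeks. Dosed orally once daily at 10 mg/kg from six to nine weeks of age. Liver fixed in 10% neutral buffered formalin and paraffin-embedded. 5-μm sections stained with H&E, or with Oil Red O for hepatic lipid.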

Mus musculus [2] = assay: Anti-NASH activity in streptozotocin induced C57BL/6 mouse STAM model assessed as reduction of liver steatosis administered at 10 mg/kg, po daily for 3 weeks by oil red O staining analysis; assay type: functional, organism-based; how it was run: as §1
[3] = Toxicity in streptozotocin induced C57BL/6 mouse STAM model assessed as change in body weight at 10 mg/kg, po daily for 3 weeks; assay type: organism-based; conditions: in vivo, 504 h
How it was run: (§2)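 In STAM mice (male C57BL/6, streptozotocin 200 μg per mouse at day 2, high-fat diet from week 4), oral dosing at 10 mg/kg once daily from six to nine weeks. Body weight recorded daily between 15:00 and 17:00. Liver, kidney and white adipose tissue weights expressed relative to body weight. Means ± SE; one-way ANOVA with Newman–Keuls test.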

[4] = Toxicity in streptozotocin induced C57BL/6 mouse STAM model assessed as change in liver weight at 10 mg/kg, po daily for 3 weeks; assay type: organism-based; conditions: in vivo, 504 h; how it was run: as §2
[5] = Toxicity in streptozotocin induced C57BL/6 mouse STAM model assessed as change in kidney weight at 10 mg/kg, po daily for 3 weeks; assay type: organism-based; conditions: in vivo, 504 h; how it was run: as §2
[6] = Toxicity in streptozotocin induced C57BL/6 mouse STAM model assessed as change in white adipose tissue weight at 10 mg/kg, po daily for 3 weeks; assay type: organism-based; conditions: in vivo, 504 h; how it was run: as §2
Mus musculus [7] = assay: Antiinflammatory activity in streptozotocin induced C57BL/6 mouse STAM model assessed as reduction of TNF-alpha level administered at 10 mg/kg, po daily for 3 weeks; assay type: functional, organism-based
How it was run: (§3)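 Streptozotocin (200 μg per mouse) given to two-day-old male C57BL/6 pups, high-fat diet from four weeks. Oral dosing at 10 mg/kg once daily for three weeks, starting at six weeks of age. Under anesthesia 500 μl blood collected and serum separated for TNF-α, ALT and glucose. Means ± SE; one-way ANOVA with Newman–Keuls test.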

Mus musculus [8] = assay: Antiinflammatory activity in streptozotocin induced C57BL/6 mouse STAM model assessed as reduction of ALT level administered at 10 mg/kg, po daily for 3 weeks; assay type: functional, organism-based; how it was run: as §3
Mus musculus [9] = assay: Antiinflammatory activity in streptozotocin induced C57BL/6 mouse STAM model assessed as reduction of glucose level administered at 10 mg/kg, po daily for 3 weeks; assay type: functional, organism-based; how it was run: as §3
[10] = biological target: Histone-lysine N-methyltransferase EZH2 (Mus musculus) (UniProt Q61188); assay: In vivo inhibition of EZH2 in streptozotocin induced C57BL/6 mouse STAM model assessed as reduction mRNA level administered at 10 mg/kg, po for 3 weeks; assay type: functional, organism-based
How it was run: (§4)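 STAM mice: male C57BL/6 pups given streptozotocin (200 μg per mouse) at day 2, high-fat diet from week 4, oral dosing at 10 mg/kg once daily from weeks 6–9. Liver total RNA reverse transcribed. qPCR run for 40 cycles of 95 °C 15 s, 55–60 °C 15 s, 72 °C 30 s. Comparative Ct method, normalized to GAPDH/18S, compared with control group.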

Mus musculus [11] = assay: Antiinflammatory activity against streptozotocin induced C57BL/6 mouse STAM model assessed as increase in Runx3 mRNA expression administered at 10 mg/kg, po for 3 weeks; assay type: functional, organism-based; how it was run: as §4
Mus musculus [12] = assay: Antiinflammatory activity against streptozotocin induced C57BL/6 mouse STAM model assessed as reduction of IFN-gamma expression administered at 10 mg/kg, po for 3 weeks; assay type: functional, organism-based; how it was run: as §4

Histone-lysine N-methyltransferase EZH2 (Mus musculus), sequence (Q61188 whole entry): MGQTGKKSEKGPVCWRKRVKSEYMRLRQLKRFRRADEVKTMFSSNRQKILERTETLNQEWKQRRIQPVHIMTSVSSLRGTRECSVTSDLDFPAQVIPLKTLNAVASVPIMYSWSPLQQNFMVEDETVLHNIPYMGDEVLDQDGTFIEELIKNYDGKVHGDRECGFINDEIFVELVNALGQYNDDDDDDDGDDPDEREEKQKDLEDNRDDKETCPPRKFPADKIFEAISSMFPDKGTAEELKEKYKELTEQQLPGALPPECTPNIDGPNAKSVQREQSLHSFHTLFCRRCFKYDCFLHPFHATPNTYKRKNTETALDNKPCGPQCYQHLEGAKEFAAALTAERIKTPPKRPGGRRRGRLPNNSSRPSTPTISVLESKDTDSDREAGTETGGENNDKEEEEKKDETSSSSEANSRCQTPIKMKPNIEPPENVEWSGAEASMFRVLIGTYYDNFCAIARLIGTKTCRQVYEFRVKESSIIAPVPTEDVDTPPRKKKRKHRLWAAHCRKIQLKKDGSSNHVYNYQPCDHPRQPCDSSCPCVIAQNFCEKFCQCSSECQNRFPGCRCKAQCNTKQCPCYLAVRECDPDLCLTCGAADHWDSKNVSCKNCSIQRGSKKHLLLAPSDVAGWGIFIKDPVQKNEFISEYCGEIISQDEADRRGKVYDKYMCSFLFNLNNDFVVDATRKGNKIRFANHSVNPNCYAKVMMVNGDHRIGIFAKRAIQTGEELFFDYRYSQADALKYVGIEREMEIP

Row | SMILES | Activity (Mus musculus [1]) | Activity (Mus musculus [2]) | Activity [3] | Activity [4] | Activity [5] | Activity [6] | Activity (Mus musculus [7]) | Activity (Mus musculus [8]) | Activity (Mus musculus [9]) | inhibition [10] | Activity (Mus musculus [11]) | Activity (Mus musculus [12])
1 | CC[C@H]1[C@@H](O)[C@@H]2[C@H](CC[C@]3(C)[C@@H]([C@H](C)CCC(=O)O)CC[C@@H]23)[C@@]2(C)CC[C@@H](O)C[C@@H]12 | Active | Active |  |  |  |  |  |  |  |  |  | 
2 | CCCc1cc(C)[nH]c(=O)c1CNC(=O)c1cc(-c2ccc(N3CCN(C(C)C)CC3)nc2)cc2c1cnn2C(C)C | Active | Active | Non-Toxic | Non-Toxic | Non-Toxic | Non-Toxic | Active | inactive | inactive | Active | Active | Active
3 | CCN(c1cc(-c2ccc(CN3CCOCC3)cc2)cc(C(=O)NCc2c(C)cc(C)[nH]c2=O)c1C)C1CCOCC1 [TAZEMETOSTAT] | Active | Active | Non-Toxic | Non-Toxic | Non-Toxic | Non-Toxic | inactive | inactive | inactive |  | Active | Active
